For the test, the target named is T1, M-phase inducer phosphatase 3 (Homo sapiens, UniProt P30307).
T1 sequence (P30307 whole entry): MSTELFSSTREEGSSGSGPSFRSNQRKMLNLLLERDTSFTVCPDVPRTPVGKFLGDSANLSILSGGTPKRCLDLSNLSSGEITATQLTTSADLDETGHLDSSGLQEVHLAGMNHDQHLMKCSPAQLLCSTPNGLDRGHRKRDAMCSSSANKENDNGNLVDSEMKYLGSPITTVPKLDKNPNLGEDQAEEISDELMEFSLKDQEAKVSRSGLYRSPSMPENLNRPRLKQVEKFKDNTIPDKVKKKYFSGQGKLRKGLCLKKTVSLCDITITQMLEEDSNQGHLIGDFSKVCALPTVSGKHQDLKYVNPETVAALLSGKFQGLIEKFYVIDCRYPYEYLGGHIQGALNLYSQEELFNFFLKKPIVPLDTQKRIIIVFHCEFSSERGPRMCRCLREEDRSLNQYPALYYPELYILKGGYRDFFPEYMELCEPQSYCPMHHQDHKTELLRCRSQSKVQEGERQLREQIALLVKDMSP
The experiment in a line: Inhibitory activity against recombinant CDC25C. The method, boiled down:
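Recombinant maltose binding protein (MBP)-CDC25C fusion enzyme, with 3-O-methylfluorescein phosphate (OMFP) as substrate. IC50 given as mean ± SEM from at least two, usually three, independent experiments.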
`CCc1nc2c(O)cc(N=CCN(C)C)c(O)c2[nH]1` [5-(2-(dimethylamino)ethylamino)-2-ethyl-1H-benzo[d]imidazole-4,7-dione]: the IC50 was determined as 12000 nM.

Consider `CCc1nc2c(O)c(N=CCN(C)C)cc(O)c2o1` [5-(2-(dimethylamino)ethylamino)-2-ethylbenzo[d]oxazole-4,7-dione], for which the IC50 stood at 130 nM.

With `CN(C)CC=Nc1cc(O)c2nn(-c3ccccc3)cc2c1O` [5-(2-(dimethylamino)ethylamino)-2-phenyl-2H-indazole-4,7-dione], the IC50 is 12000 nM.

Turning to `CN(C)CC=Nc1cc(O)c2oc(-c3ccccc3)nc2c1O` [5-(2-(dimethylamino)ethylamino)-2-phenylbenzo[d]oxazole-4,7-dione], the IC50 is 230 nM.

With `CCc1nc2c(O)cc(N=CCN(C)C)c(O)c2o1` [6-(2-(dimethylamino)ethylamino)-2-ethylbenzo[d]oxazole-4,7-dione], the IC50 was 130 nM.

With `CN(C)CC=Nc1cc(O)c2cn(-c3ccccc3)nc2c1O` [6-(2-(dimethylamino)ethylamino)-2-phenyl-2H-indazole-4,7-dione], the IC50 amounted to 12000 nM.

Turning to `CN(C)CC=Nc1cc(O)c2nc(-c3ccccc3)oc2c1O` [6-(2-(dimethylamino)ethylamino)-2-phenylbenzo[d]oxazole-4,7-dione], the IC50 is 230 nM.

These data come from BindingDB's records for doi:10.1016/j.bmcl.2005.09.030 (Institut Henri Beaufour, 2005).
